According to ChEMBL document CHEMBL4428118, “Optimization of pyrimidinol antioxidants as mitochondrial protective agents: ATP production and metabolic stability” (Bioorg Med Chem, 2016):
Each block holds one compound with its values, some of them ahead of it. Active and inactive are the calls of the source. No cut-off for these calls is given here.

Key:
GM15850 [1] = assay: Antioxidant activity in FRDA patient derived lymphocyte GM15850 assessed as suppression of DEM-induced intracellular ROS levels pre-incubated for 16 hrs followed by DEM addition for 80 mins by DCFH-DA probe based flow cytometry; type: functional, cell-based; conditions: Homo sapiens
Method in brief: (§1)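 Cells (5 × 10^5) pretreated with compound 16 h at 37 °C, then 5 mM DEM for 80 min. Washed, then 10 μM DCFH-DA in PBS with 20 mM glucose for 25 min at 37 °C in the dark. DCF read on FL1-H, 10,000 events. Median fluorescence given as % of DEM-treated control. Duplicates, three independent runs.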

GM15850 [2] = assay: Inhibition of DEM-induced collapse of mitochondrial membrane potential in FRDA patient derived lymphocyte GM15850 assessed as intact mitochondrial membrane potential at 100 nM pre-incubated for 16 hrs followed by DEM addition for 120 mins by TMRM dye based flow cytometry (reference value: 91.3 %); type: functional, Homo sapiens; set-up: scale not given: the % may be the effect or the level left
Method in brief: (§2)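 Cells (5 × 10^5) pretreated with or without compound for 16 h, then 5 mM DEM for 120 min. Stained with 250 nM TMRM in PBS with 20 mM glucose, 15 min at 37 °C in the dark. FL2-H read, 10,000 events, % cells with high TMRM uptake (intact potential). FCCP as uncoupler control. Means ± SEM of independent experiments run in duplicate.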

GM15850 [3] = assay: Inhibition of DEM-induced collapse of mitochondrial membrane potential in FRDA patient derived lymphocyte GM15850 assessed as intact mitochondrial membrane potential at 2500 nM pre-incubated for 16 hrs followed by DEM addition for 120 mins by TMRM dye based flow cytometry (reference value: 91.3 %); type: functional, Homo sapiens; set-up: scale not given: the % may be the effect or the level left; method in brief: as §2
GM15850 [4] = assay: Effect on mitochondrial membrane potential in FRDA patient derived lymphocyte GM15850 incubated for 16 hrs by TMRM dye based flow cytometry; type: cell-based; conditions: human, gm15850, 16 h
GM15850 [5] = assay: Antioxidant activity in FRDA patient derived lymphocyte GM15850 assessed as suppression of DEM-induced intracellular ROS levels at 2.5 uM pre-incubated for 16 hrs followed by DEM addition for 80 mins by DCFH-DA probe based flow cytometry; type: functional, cell-based; conditions: Homo sapiens; method in brief: as §1
GM15850 [6] = assay: Increase in total intracellular ATP levels in FRDA patient derived lymphocyte GM15850 grown in galactose medium at 1 uM after 48 hrs by luciferin-luciferase reaction based bioluminescence assay relative to control; type: functional, Homo sapiens
Method in brief: (§3)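 Cells at 2 × 10^5 cells/mL in glucose-free RPMI with 25 mM galactose, 10% dialyzed FBS and 2 mM glutamine. Compound exposure 48 h at 37 °C, 5% CO2. Total ATP read by luciferin-luciferase bioluminescence. Expressed as % of untreated control, mean of at least three independent runs; Student's t-test, p ≤ 0.05 versus vehicle.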

GM15850 [7] = assay: Increase in total intracellular ATP levels in FRDA patient derived lymphocyte GM15850 grown in galactose medium at 20 uM after 48 hrs by luciferin-luciferase reaction based bioluminescence assay relative to control; type: functional, Homo sapiens; method in brief: as §3
GM15850 [8] = assay: Inhibition of DEM-induced collapse of mitochondrial membrane potential in FRDA patient derived lymphocyte GM15850 assessed as intact mitochondrial membrane potential at 1000 nM pre-incubated for 16 hrs followed by DEM addition for 120 mins by TMRM dye based flow cytometry (reference value: 91.3 %); type: functional, Homo sapiens; set-up: scale not given: the % may be the effect or the level left; method in brief: as §2
GM15850 [9] = assay: Cytoprotective activity against DEM induced oxidative stress in FRDA patient derived lymphocyte GM15850 assessed as cell viability at 0.1 uM pre-incubated for 16 hrs followed by DEM addition for 6 hrs by calcein AM/EthD-1 staining based flow cytometry; type: functional; conditions: Homo sapiens
Method in brief: (§4)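 Seeding 5 × 10^5 cells/mL, compound for 16 h at 37 °C, then 5 mM DEM for 6 h. Cells washed, resuspended in PBS with 25 mM galactose. Stained with 0.1 μM calcein AM and 0.1 μM EthD-1, 15 min at 37 °C in the dark. FL1-H/FL2-H read, 10,000 events. Viability relative to DMSO vehicle control.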

GM15850 [10] = assay: Antioxidant activity in FRDA patient derived lymphocyte GM15850 assessed as inhibition of DEM-induced lipid peroxidation at 0.1 to 1 uM pre-incubated for 16 hrs followed by DEM addition for 120 mins by C11-BODIPY581/591 probe based flow cytometry relative to control; type: functional, cell-based; conditions: Homo sapiens
Method in brief: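 Cells seeded at 5 × 10^5 cells/mL in RPMI-1640 with 15% fetal calf serum and 2 mM glutamine. Compounds added 16 h at 37 °C, 5% CO2. Then 1 μM C11-BODIPY581/591 in phenol red-free medium, 30 min in the dark. 5 mM DEM for 120 min, PBS wash, FL1-H read (488 nm excitation). 10,000 events. Green median fluorescence reported as % of DEM-treated control, n = 3.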

GM15850 [11] = assay: Antioxidant activity in FRDA patient derived lymphocyte GM15850 assessed as suppression of DEM-induced intracellular ROS levels at 100 nM pre-incubated for 16 hrs followed by DEM addition for 80 mins by DCFH-DA probe based flow cytometry; type: functional, cell-based; conditions: Homo sapiens; method in brief: as §1
GM15850 [12] = assay: Increase in total intracellular ATP levels in FRDA patient derived lymphocyte GM15850 grown in galactose medium at 5 uM after 48 hrs by luciferin-luciferase reaction based bioluminescence assay relative to control; type: functional, Homo sapiens; method in brief: as §3
[13] = Stability in bovine liver microsomes assessed as drug recovery at 25 uM after 30 mins in presence of beta-NADPH by HPLC analysis; type: ADME, Bos taurus, Microsome; conditions: cattle, read-out: Drug recovery
Method in brief: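 Freshly prepared bovine liver microsomes at 1 mg/mL protein in 50 mM phosphate buffer pH 7.4 with 5 mM MgCl2. Compound at 25 μM final, reaction started with 1 mM β-NADPH, 30 min at 37 °C, stopped with propanol. Control was deactivated microsomes without NADPH. Reversed-phase HPLC with fluorene internal standard. Reported as % remaining versus control, quadruplicate.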

GM15850 [14] = assay: Inhibition of DEM-induced collapse of mitochondrial membrane potential in FRDA patient derived lymphocyte GM15850 assessed as intact mitochondrial membrane potential pre-incubated for 16 hrs followed by DEM addition for 120 mins by TMRM dye based flow cytometry; type: functional, cell-based; conditions: Homo sapiens; method in brief: as §2
GM15850 [15] = assay: Cytoprotective activity against DEM induced oxidative stress in FRDA patient derived lymphocyte GM15850 assessed as cell viability at 0.5 uM pre-incubated for 16 hrs followed by DEM addition for 6 hrs by calcein AM/EthD-1 staining based flow cytometry; type: functional; conditions: Homo sapiens; method in brief: as §4
GM15850 [16] = assay: Increase in total intracellular ATP levels in FRDA patient derived lymphocyte GM15850 grown in galactose medium after 48 hrs by luciferin-luciferase reaction based bioluminescence assay; type: functional, cell-based; conditions: Homo sapiens; method in brief: as §3

remaining at 0.5 h, 25 µM [13]: 76%
Compound: CCCCCCCCCCCCCCCCc1nc(N2CCC2)nc(OC(C)C)c1O
Activity (GM15850 [2]): 91.5%
Activity (GM15850 [3]): 87.5%
Activity (GM15850 [4]): Non-Toxic
Activity (GM15850 [6]): 106%
Activity (GM15850 [7]): 95%
Activity (GM15850 [8]): 90.4%
Activity (GM15850 [9]): inactive
Activity (GM15850 [10]): Active
Activity (GM15850 [11]): Active
Activity (GM15850 [12]): 109%
Activity (GM15850 [14]): Dose-dependent effect
Activity (GM15850 [15]): Active

remaining at 0.5 h, 25 µM [13]: 54%
Compound: CCCCCCCCCCCCCCCCc1nc(N2CCC2)nc(OCC)c1O
Activity (GM15850 [2]): 88.9%
Activity (GM15850 [3]): 88%
Activity (GM15850 [4]): Non-Toxic
Activity (GM15850 [6]): 100%
Activity (GM15850 [7]): 96%
Activity (GM15850 [8]): 87.6%
Activity (GM15850 [9]): inactive
Activity (GM15850 [10]): Active
Activity (GM15850 [11]): Active
Activity (GM15850 [12]): 108%
Activity (GM15850 [14]): Dose-dependent effect
Activity (GM15850 [15]): Active

remaining at 0.5 h, 25 µM [13]: 46%
Compound: CCCCCCCCCCCCCCCCc1nc(N(C)C)nc(OC)c1O
Activity (GM15850 [2]): 92%
Activity (GM15850 [3]): 85.8%
Activity (GM15850 [4]): Non-Toxic
Activity (GM15850 [6]): 115%
Activity (GM15850 [7]): 88%
Activity (GM15850 [8]): 88.3%
Activity (GM15850 [9]): inactive
Activity (GM15850 [10]): Active
Activity (GM15850 [11]): Active
Activity (GM15850 [12]): 107%
Activity (GM15850 [14]): Dose-dependent effect

remaining at 0.5 h, 25 µM [13]: 58%
Compound: CCCCCCCCCCCCCCCCc1nc(N2CCC2)nc(OC)c1O
Activity (GM15850 [2]): 90.5%
Activity (GM15850 [3]): 86.8%
Activity (GM15850 [4]): Non-Toxic
Activity (GM15850 [6]): 102%
Activity (GM15850 [7]): 74%
Activity (GM15850 [8]): 88.8%
Activity (GM15850 [9]): inactive
Activity (GM15850 [10]): Active
Activity (GM15850 [11]): Active
Activity (GM15850 [12]): 109%
Activity (GM15850 [14]): Dose-dependent effect
Activity (GM15850 [15]): Active

The next lines start with the compound.

Compound: CCCCCCCCCCCCCCCCc1nc(N2CCCC2)nc(OC2CCC2)c1O
Activity (GM15850 [1]): Dose-dependent effect
Activity (GM15850 [2]): 42.5%
Activity (GM15850 [3]): 70.4%
Activity (GM15850 [4]): Non-Toxic
Activity (GM15850 [5]): Active
Activity (GM15850 [6]): 98%
Activity (GM15850 [7]): 102%
Activity (GM15850 [8]): 52.3%
Activity (GM15850 [9]): inactive
Activity (GM15850 [10]): inactive
Activity (GM15850 [11]): inactive
Activity (GM15850 [12]): 107%
remaining at 0.5 h, 25 µM [13]: 72%
Activity (GM15850 [14]): Dose-dependent effect
Activity (GM15850 [15]): inactive

Compound: CCCCCCCCCCCCCCCCc1nc(N2CCC2)nc(C)c1O
Activity (GM15850 [2]): 91.1%
Activity (GM15850 [3]): 83.3%
Activity (GM15850 [4]): Non-Toxic
Activity (GM15850 [6]): 109%
Activity (GM15850 [7]): 60%
Activity (GM15850 [8]): 86.5%
Activity (GM15850 [9]): inactive
Activity (GM15850 [10]): Active
Activity (GM15850 [11]): Active
Activity (GM15850 [12]): 98%
remaining at 0.5 h, 25 µM [13]: 57%
Activity (GM15850 [14]): Dose-dependent effect
Activity (GM15850 [15]): Active

Compound: CCCCCCCCCCCCCCCCc1nc(N2CCCCC2)nc(OC2CCC2)c1O
Activity (GM15850 [1]): Dose-dependent effect
Activity (GM15850 [2]): 7.8%
Activity (GM15850 [3]): 62.3%
Activity (GM15850 [4]): Non-Toxic
Activity (GM15850 [5]): Active
Activity (GM15850 [6]): 99%
Activity (GM15850 [7]): 100%
Activity (GM15850 [8]): 32.4%
Activity (GM15850 [9]): inactive
Activity (GM15850 [10]): inactive
Activity (GM15850 [11]): inactive
Activity (GM15850 [12]): 106%
remaining at 0.5 h, 25 µM [13]: 72%
Activity (GM15850 [14]): Dose-dependent effect
Activity (GM15850 [15]): inactive

Compound: CCCCCCCCCCCCCCCCc1nc(N2CCC2)nc(OC2CCC2)c1O
Activity (GM15850 [1]): Dose-dependent effect
Activity (GM15850 [2]): 55%
Activity (GM15850 [3]): 83.4%
Activity (GM15850 [4]): Non-Toxic
Activity (GM15850 [5]): Active
Activity (GM15850 [6]): 98%
Activity (GM15850 [7]): 103%
Activity (GM15850 [8]): 66.6%
Activity (GM15850 [9]): inactive
Activity (GM15850 [10]): inactive
Activity (GM15850 [11]): inactive
Activity (GM15850 [12]): 112%
remaining at 0.5 h, 25 µM [13]: 65%
Activity (GM15850 [14]): Dose-dependent effect
Activity (GM15850 [15]): inactive

Compound: CCCCCCCCCCCCCCCOc1nc(N2CCC2)nc(C)c1O
Activity (GM15850 [2]): 88.9%
Activity (GM15850 [3]): 77.2%
Activity (GM15850 [4]): Non-Toxic
Activity (GM15850 [6]): 96%
Activity (GM15850 [16]): Dose-dependent effect
Activity (GM15850 [7]): 11%
Activity (GM15850 [8]): 82.7%
Activity (GM15850 [9]): inactive
Activity (GM15850 [10]): Active
Activity (GM15850 [11]): Active
Activity (GM15850 [12]): 68%
remaining at 0.5 h, 25 µM [13]: 62%
Activity (GM15850 [14]): Dose-dependent effect
Activity (GM15850 [15]): Active
